Results from ChEMBL document CHEMBL1124262, “Cardiotonic agents. Synthesis and inotropic activity of a series of isoquinolin-3-ol derivatives” (J Med Chem, 1988).
Values belong to the molecule of their own block, whether it stands above or below them.

Columns and labels:
Canis familiaris [1] = experiment: 50% increase in contractile force in one to three anesthetized dogs administered intravenously; type: functional; conditions: Canis lupus familiaris, iv
Method in brief: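 Anesthetized dogs (one to three). Compound is infused iv in three to four stepwise increasing doses, each over 5 min once the previous effect has peaked. Contractile force is recorded with a Walton Brodie strain gauge on the right ventricle. The dose (μg/kg) giving a 50% rise over control CF is read from the dose-response curve, graphically (n < 3) or by linear regression (n ≥ 3).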

Canis familiaris [2] = experiment: Percent change in mean arterial blood pressure (MAP) in anesthetized open chest dogs iv administration at 1 mg/kg; type: functional, Canis lupus familiaris
Method in brief: (§1)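 Anesthetized open-chest dogs, one drug per animal. Compound is in DMF diluted to 10% in saline, or given as the HCl salt in saline. It is infused into the femoral vein by pump at 0.58-2.2 mL/min in 3-4 stepwise cumulative doses, each over 5 min after the prior peak. Readings are CF by right-ventricle strain gauge, dP/dtmax by Millar LV catheter, HR by cardiotachometer and MAP from femoral artery, as % change from predrug control.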

Phosphodiesterase 3 = Phosphodiesterase 3 (Homo sapiens, UniProt Q14432+Q13370); experiment: Inhibition of phosphodiesterase fraction III in anesthetized open chest dogs; type: functional, Canis lupus familiaris; conditions: target entry is the homologue from another species
Method in brief: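 Enzyme is dog heart PDE-III, the third DEAE-cellulose fraction eluted at 800 mM sodium acetate. Compounds are tested at 0.01–1000 μM with 0.25 μM cAMP containing [³H]cAMP, in 0.05 M Tris-HCl pH 7.4 with 5 mM MgCl2. The reaction is stopped by heat, then snake venom converts product to adenosine. [³H]adenosine is counted by scintillation after Dowex separation. IC50 comes from ≥2 determinations, each in duplicate.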

Canis familiaris [3] = experiment: Percent increase in left ventricular pressure (dP/dtmax) of anesthetized dog after id administration at 1 mg/kg; type: functional, Canis lupus familiaris, Heart left ventricle; conditions: route intraduodenal
Method in brief: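 Anesthetized open-chest dogs. Left ventricular pressure was measured by Millar catheter and dP/dtmax derived. Compound was given as a 10-mL bolus into the duodenum through a catheter placed 2 cm distal to the pylorus via flank incision. Dissolved in DMF diluted to 10% in saline, or as HCl salt in saline. Response is % change over predrug control, monitored continuously.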

Canis familiaris [4] = experiment: Contractile force in anesthetized open chest dogs id administration at 1.00 mg/kg; type: functional, Canis lupus familiaris; conditions: route intraduodenal
Method in brief: (§2)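 Anesthetized open-chest dogs. A 10-mL bolus is injected into the duodenum through a catheter placed 2 cm distal to the pylorus. Contractile force is measured with a Walton Brodie strain gauge sutured to the right ventricle, at a baseline tension of 100 g, and monitored continuously. Results are given as % increase from predrug control against cumulative dose.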

Canis familiaris [5] = experiment: Percent change in mean arterial blood pressure (MAP) in anesthetized open chest dogs iv administration at 0.025 mg/kg; type: functional, Canis lupus familiaris; method in brief: as §1
Canis familiaris [6] = experiment: Percent change in heart rate (HR) in anesthetized open chest dogs after a iv dose of 1 mg/kg; type: functional, Canis lupus familiaris; method in brief: as §1
Canis familiaris [7] = experiment: Percent change in heart rate (HR) in anesthetized open chest dogs after a iv dose of 0.025 mg/kg; type: functional, Canis lupus familiaris; method in brief: as §1
Canis familiaris [8] = experiment: Percent change in left ventricular pressure (dP/dtmax) in anesthetized dog after iv administration at 0.025 mg/kg; type: functional, Canis lupus familiaris, Heart left ventricle; method in brief: as §1
Canis familiaris [9] = experiment: Percent increase in contractile force (CF) in anesthetized open-chest dogs iv administration of 0.025 mg/kg; type: functional, Canis lupus familiaris; method in brief: as §1
Canis familiaris [10] = experiment: Percent change in mean arterial blood pressure (MAP) in anesthetized open chest dogs iv administration at 0.3750 mg/kg; type: functional, Canis lupus familiaris; conditions: dose 0.375 mg/kg; method in brief: as §1
Canis familiaris [11] = experiment: Percent increase in contractile force (CF) in anesthetized open-chest dogs iv administration of 0.375 mg/kg; type: functional, Canis lupus familiaris
Method in brief: (§3)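 Anesthetized open-chest dogs. After a right thoracotomy, contractile force was recorded by a Walton Brodie strain gauge sutured to the right ventricle at 100 g baseline tension. Compound was given iv by infusion pump into a femoral vein, one drug per animal, in three to four stepwise increasing doses. Each dose ran over 5 min, starting once the previous dose's effect peaked. Values are % increase over predrug control vs cumulative mg/kg dose.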

Canis familiaris [12] = experiment: Percent change in heart rate (HR) in anesthetized open chest dogs after a iv dose of 0.375 mg/kg; type: functional, Canis lupus familiaris; method in brief: as §1
Canis familiaris [13] = experiment: Percent change in left ventricular pressure (dP/dtmax) in anesthetized dog after iv administration at 0.375 mg/kg; type: functional, Canis lupus familiaris, Heart left ventricle; method in brief: as §1
Canis familiaris [14] = experiment: Change in heart contractile force of anaesthetized, open chest dogs following 0.875 mg/kg i.v. administration.; type: functional, Canis lupus familiaris; conditions: route intravenous; method in brief: as §1
Canis familiaris [15] = experiment: Change in heart rate of anaesthetized, open chest dogs following 0.875 mg/kg i.v. administration.; type: functional, Canis lupus familiaris; conditions: route intravenous; method in brief: as §1
Canis familiaris [16] = experiment: Percent change in mean arterial blood pressure (MAP) in anesthetized open chest dogs iv administration at 0.875 mg/kg; type: functional, Canis lupus familiaris; method in brief: as §1
Canis familiaris [17] = experiment: Change in left ventricular pressure of anaesthetized, open chest dogs following 0.875 mg/kg i.v. administration.; type: functional, Canis lupus familiaris, Heart left ventricle; conditions: route intravenous; method in brief: as §1
Canis familiaris [18] = experiment: Percent increase in contractile force (CF) in anesthetized open-chest dogs iv administration of 8.75 mg/kg; type: functional, Canis lupus familiaris; method in brief: as §3
Canis familiaris [19] = experiment: Percent change in mean arterial blood pressure (MAP) in anesthetized open chest dogs iv administration at 8.75 mg/kg; type: functional, Canis lupus familiaris; method in brief: as §1
Canis familiaris [20] = experiment: Percent change in left ventricular pressure (dP/dtmax) in anesthetized dog after iv administration at 8.75 mg/kg; type: functional, Canis lupus familiaris, Heart left ventricle; method in brief: as §1
Canis familiaris [21] = experiment: Percent change in heart rate (HR) in anesthetized open chest dogs after a iv dose of 8.75 mg/kg; type: functional, Canis lupus familiaris; method in brief: as §1
Canis familiaris [22] = experiment: Percent change in mean arterial blood pressure (MAP) in anesthetized open chest dogs iv administration at 1.75 mg/kg; type: functional, Canis lupus familiaris; method in brief: as §1
Canis familiaris [23] = experiment: Percent change in heart rate (HR) in anesthetized open chest dogs after a iv dose of 1.75 mg/kg; type: functional, Canis lupus familiaris; method in brief: as §1
Canis familiaris [24] = experiment: Percent change in left ventricular pressure (dP/dtmax) in anesthetized dog after iv administration at 1.75 mg/kg; type: functional, Canis lupus familiaris, Heart left ventricle; method in brief: as §1
Canis familiaris [25] = experiment: Percent increase in contractile force (CF) in anesthetized open-chest dogs iv administration of 1.75 mg/kg; type: functional, Canis lupus familiaris; method in brief: as §3
Canis familiaris [26] = experiment: Percent change in mean arterial blood pressure (MAP) in anesthetized open chest dogs iv administration at 3.75 mg/kg; type: functional, Canis lupus familiaris; method in brief: as §1
Canis familiaris [27] = experiment: Percent change in left ventricular pressure (dP/dtmax) in anesthetized dog after iv administration at 3.75 mg/kg; type: functional, Canis lupus familiaris, Heart left ventricle; method in brief: as §1
Canis familiaris [28] = experiment: Percent increase in contractile force (CF) in anesthetized open-chest dogs iv administration of 3.75 mg/kg; type: functional, Canis lupus familiaris; method in brief: as §3
Canis familiaris [29] = experiment: Percent change in heart rate (HR) in anesthetized open chest dogs after a iv dose of 3.75 mg/kg; type: functional, Canis lupus familiaris; method in brief: as §1
Canis familiaris [30] = experiment: Percent change in mean arterial blood pressure (MAP) in anesthetized open chest dogs iv administration at 0.375 mg/kg; type: functional, Canis lupus familiaris; method in brief: as §1
Canis familiaris [31] = experiment: Percent increase in contractile force (CF) in anesthetized open-chest dogs iv administration of 1.875 mg/kg; type: functional, Canis lupus familiaris; method in brief: as §3
Canis familiaris [32] = experiment: Percent change in heart rate (HR) in anesthetized open chest dogs after a iv dose of 1.875 mg/kg; type: functional, Canis lupus familiaris; method in brief: as §1
Canis familiaris [33] = experiment: Percent change in mean arterial blood pressure (MAP) in anesthetized open chest dogs iv administration at 1.875 mg/kg; type: functional, Canis lupus familiaris; method in brief: as §1
Canis familiaris [34] = experiment: Percent change in left ventricular pressure (dP/dtmax) in anesthetized dog after iv administration at 1.875 mg/kg; type: functional, Canis lupus familiaris, Heart left ventricle; method in brief: as §1
Canis familiaris [35] = experiment: (§4) Percent change in mean arterial blood pressure (MAP) in anesthetized open chest dogs iv administration at 0.1 mg/kg; type: functional, Canis lupus familiaris; method in brief: as §1
Canis familiaris [36] = experiment: Percent change in left ventricular pressure (dP/dtmax) in anesthetized dog after iv administration at 0.1 mg/kg; type: functional, Canis lupus familiaris, Heart left ventricle; method in brief: as §1
Canis familiaris [37] = experiment: (§5) Percent change in heart rate (HR) in anesthetized open chest dogs after a iv dose of 0.1 mg/kg; type: functional, Canis lupus familiaris; method in brief: as §1
Canis familiaris [38] = experiment: Percent increase in contractile force (CF) in anesthetized open-chest dogs iv administration of 0.1 mg/kg; type: functional, Canis lupus familiaris; method in brief: as §1
Canis familiaris [39] = experiment: Percent increase in contractile force (CF) in anesthetized open-chest dogs id administration of 1 mg/kg; type: functional, Canis lupus familiaris; conditions: route intraduodenal; method in brief: as §2
Canis familiaris [40] = experiment: Percent increase in contractile force (CF) in anesthetized open-chest dogs iv administration of 0.100 mg/kg; type: functional, Canis lupus familiaris; conditions: dose 0.1 mg/kg; method in brief: as §1
Canis familiaris [41] = experiment: Percent increase in contractile force (CF) in anesthetized open-chest dogs id administration of 0.100 mg/kg; type: functional, Canis lupus familiaris; conditions: dose 0.1 mg/kg; route intraduodenal; method in brief: as §2
Canis familiaris [42] = experiment: as §5; type: functional, Canis lupus familiaris; method in brief: as §1; remark: listed apart in the source
Canis familiaris [43] = experiment: as §4; type: functional, Canis lupus familiaris; method in brief: as §1; remark: listed apart in the source

IC50 (Phosphodiesterase 3): 2 µM
Compound: CCc1c(O)nc(C)c2cc(OC)c(OC)cc12
ED50 (Canis familiaris [1]): 0.012 mg/kg
Change (Canis familiaris [2]): -22%
Increase (Canis familiaris [3]): 92%
Increase (Canis familiaris [4]): 132%
Change (Canis familiaris [5]): -12%
Change (Canis familiaris [6]): 22%
Change (Canis familiaris [7]): 13%
Increase (Canis familiaris [8]): 98%
Increase (Canis familiaris [9]): 143%

Compound: COC(=O)Oc1cc2cc(OC)c(OC)cc2c(C)n1
Change (Canis familiaris [10]): -8%
Increase (Canis familiaris [11]): 119%
Change (Canis familiaris [12]): 19%
Increase (Canis familiaris [13]): 66%

Compound: COc1ccc2cc(O)nc(C)c2c1OC
Increase (Canis familiaris [14]): 62%
Change (Canis familiaris [15]): 10%
Change (Canis familiaris [16]): -6%
Increase (Canis familiaris [17]): 51%

Compound: COc1ccc2cc(O)ncc2c1OC
Increase (Canis familiaris [18]): 60%
Change (Canis familiaris [19]): -7%
Increase (Canis familiaris [20]): 34%
Change (Canis familiaris [21]): 13%

Compound: COc1cc2cc(O)nc(C)c2cc1OC
Change (Canis familiaris [22]): -32%
Change (Canis familiaris [23]): 25%
Increase (Canis familiaris [24]): 55%
Increase (Canis familiaris [25]): 100%

Compound: Cc1nc(O)cc2cc3c(cc12)OCO3
Change (Canis familiaris [26]): -10%
Increase (Canis familiaris [27]): 32%
Increase (Canis familiaris [28]): 82%
Change (Canis familiaris [29]): 13%

Compound: COc1cc2c(C)nc(OC(C)=O)c(Br)c2cc1OC
Change (Canis familiaris [30]): -33%
Increase (Canis familiaris [11]): 117%
Change (Canis familiaris [12]): 15%
Increase (Canis familiaris [13]): 60%

IC50 (Phosphodiesterase 3): 128 µM
Compound: COc1cc2c(C)nc(O)c(C3CCCC3)c2cc1OC
ED50 (Canis familiaris [1]): 1.88 mg/kg
Increase (Canis familiaris [31]): 46%
Change (Canis familiaris [32]): 5%
Change (Canis familiaris [33]): 3%
Increase (Canis familiaris [34]): 22%

IC50 (Phosphodiesterase 3): 10 µM
Compound: COc1cc2c(C)nc(O)c(C)c2cc1OC
ED50 (Canis familiaris [1]): 0.04 mg/kg
Change (Canis familiaris [2]): -6%
Increase (Canis familiaris [3]): 30%
Change (Canis familiaris [35]): -4%
Change (Canis familiaris [6]): 8%
Increase (Canis familiaris [36]): 48%
Change (Canis familiaris [37]): 15%
Increase (Canis familiaris [38]): 80%
Increase (Canis familiaris [39]): 64%

Compound: COc1ccc2[nH]c(=O)nc(C)c2c1OC [BEMARINONE]
Change (Canis familiaris [10]): -6%
Increase (Canis familiaris [11]): 71%
Change (Canis familiaris [12]): 11%
Increase (Canis familiaris [13]): 30%

Compound: Cc1[nH]c(=O)c(C#N)cc1-c1ccncc1 [MILRINONE]
Increase (Canis familiaris [3]): 36%
Change (Canis familiaris [35]): -3%
Increase (Canis familiaris [36]): 76%
Increase (Canis familiaris [40]): 105%
Increase (Canis familiaris [41]): 85%
Change (Canis familiaris [37]): 15%
Change (Canis familiaris [42]): 14%
Change (Canis familiaris [43]): -13%
